Measurements as given in ChEMBL document CHEMBL4513216, “Probing the Open Global Health Chemical Diversity Library for Multistage-Active Starting Points for Next-Generation Antimalarials” (ACS Infect Dis, 2020).

Test: Toxicity liver stage against HepG2, at 10uM
Format: cell-based
Set-up: test concentration 10 uM, cell line HepG2-A16-CD81EGFP
Conditions: human, HepG2-A16-CD81EGFP cells; read-out: INHIBITION
Outline: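 Uninfected HepG2-A16-CD81EGFP cells, 3 × 10^3 per well, 1536-well, plated on prespotted compound at 10 μM final, parasite-free screening media added to match infected plates; puromycin 10 μM positive, DMSO 0.5% negative; run in parallel with 48 h PbLuc assay at 37 °C, 5% CO2; viability by CellTiter-Glo luminescence, normalized to controls.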

| Structure (SMILES) | cytotoxicity at 10 µM |
| --- | --- |
| COCCN1C(=O)[C@@H]2CC[C@H]1CN(S(=O)(=O)c1cccc(Cl)c1)C2 | 20.5% |
| COc1ccncc1NC(=O)c1[nH]nc(C(C)C)c1Br | 4.04% |
| Cc1nc(CN2CCC(O)(c3ccccc3F)CC2)c2ccccn12 | 2.45% |
| O=C(C1CCS(=O)(=O)CC1)N1CCC(c2ccc(F)cc2)C1 (configuration not stated) | -60.1% |
| Cc1ccc(OC2(C(=O)O)CCN(C/C=C/c3ccco3)CC2)c(C)n1 | 0.449% |
| Cc1nc(NCCN2CCCC2=O)cc(C2CN(C)CCO2)n1 (configuration not stated) | -10.5% |
| Cc1cc(C)n(CCCN(C)c2cc(N(C)C)ncn2)n1 | 3.85% |
| O=S(=O)(C1CC1)N1C[C@H](Oc2ccccn2)[C@H]2OCCC[C@H]21 | -3.7% |
| CC(C)OCCCNC(=O)NC(C)c1ccc(-n2cncn2)cc1 (configuration not stated) | -5.32% |
| CN(C)c1ncccc1C(=O)N1CCCN(c2cccnn2)CC1 | 9.41% |
| CN(Cc1ccccc1F)C(=O)Cn1cc(NC(=O)C(C)(C)C)cn1 | 5.23% |
| CC1(c2ncc(CN3CCN(c4ccccn4)CC3)cn2)CCCCO1 (configuration not stated) | 2.68% |
| CC=C(C)C(=O)NS(=O)(=O)c1ccc(Cl)cn1 | 7.04% |
| c1cncc(CN2CCc3ncnc(C4CC4)c3CC2)c1 | -129% |
| CCCc1cc(=O)n(CC(N)=O)c(-n2nc(C)cc2C)n1 | 0.097% |
| Cc1cc(C2CCCN2C(=O)COc2ccc(CC#N)cc2)no1 (configuration not stated) | -38.9% |
| CCOC(=O)N1CCC(NC(=O)Nc2cccnc2OCC)CC1 | -31.9% |
| Cc1cc(F)ccc1-c1cc(NCCO)nc2[nH]ccc12 | 21.7% |
| Cc1nc(C)c(C(C)NCc2c(C)nn(C)c2N(C)C)s1 (configuration not stated) | -4.96% |
| COCC(=O)N1CCOCC2(CCN(Cc3cccs3)C2)C1 (configuration not stated) | -6.16% |
| CCCn1c(C)c(CC(=O)N(C)CC(=O)OC)c2c1CC(C)(C)CC2=O | -0.839% |
| O=C1NCC(C(=O)N(Cc2cccc(Br)c2)C2CC2)N1 (configuration not stated) | 1.56% |
| CCOc1nnc(CN(C)CC2CCCN2c2cccnn2)s1 (configuration not stated) | -10.7% |

| Structure (SMILES) | cytotoxicity at 10 µM |
| --- | --- |
| CC(=O)NCc1nc(CCOc2ccc(Cl)cc2)no1 | -145% |
| CC(C)c1cc(-c2nn3c(C(C)C)nnc3s2)[nH]n1 | 0.999% |
| O=C(c1cccc(O)c1)N1C[C@@H](CN2CCCCC2)[C@@H](CO)C1 | -2.88% |
| Cc1nn(CC(=O)N2CCN(c3ccc(F)cc3)CC2)c(C)c1Cl | 6.87% |
| Cc1ccc(-c2ccc(C(=O)NCCC(=O)N(C)C)c(F)c2)cc1 | -0.0916% |
| O=C(c1ccoc1)N1CCCn2nnc(COCC3CC3)c2C1 | -68.5% |
| O=C(CCS(=O)(=O)C1CCCC1)N1CCCC1c1ccsc1 (configuration not stated) | 1.06% |
| CS(=O)(=O)CCC(=O)Nc1ccsc1 | -3.39% |
| CN(C)C(=O)C1OC2(CCN(C(=O)c3ccco3)CC2)c2ccccc21 (configuration not stated) | 4.93% |
| O=C(C1CCOCC1)N1C[C@@H]2OCCN(CCN3CCCC3)[C@@H]2C1 | -3.83% |
| CC(C)CNC(=O)[C@H]1CCS(=O)(=O)[C@@H]2CN(CC(C)C)C[C@H]12 | -1.66% |
| COc1ccc(OC)c(-n2cnnc2COC(C)C)c1 | -6.57% |
| Cc1nc(N2CCCC2)ncc1-c1cc(O)nc(NCC2CCCO2)n1 (configuration not stated) | 0.723% |
| Cc1ccc(CN2CCc3onc(C(=O)Nc4cccnc4)c3C2)o1 | 5.15% |
| CC(C)Cc1noc(CN2CCOCC2)n1 | -2.27% |
| CSCC(=O)N1CCc2nc(C)nc(NCc3ccccc3)c2CC1 | 1.69% |
| Cc1ccc2c(c1)C(NC(C)C)CC21CCNCC1 (configuration not stated) | -10.6% |
| CNc1cc2c(nn1)CCN(C(=O)c1ccc(-n3cccn3)nc1)C2 | -4.78% |
| O=C(Cc1cccnc1)N1CCC2(CC1)CCN(C1CCOCC1)CC2 | -8.25% |
| Cc1n[nH]c(C)c1C1CCCN1C(=O)Cc1cccc(F)c1 (configuration not stated) | 4.8% |
| Cc1csc(N2CCN(C(=O)Cc3ccc(C)s3)CC2)n1 | -7.05% |
| COC(=O)c1cccc(C(=O)N(C)Cc2ccsc2)c1 | 10.7% |
| NC(=O)CCC1CCCN(c2ncnc3c2Cc2ccccc2OC3)C1 (configuration not stated) | 0.721% |

| Structure (SMILES) | cytotoxicity at 10 µM |
| --- | --- |
| CCNC(=O)CCS(=O)(=O)Cc1ccn(-c2cccc(F)c2)n1 | 11.1% |
| COCCN(C)c1cnn(C)c(=O)c1Br | 1.09% |
| CCN1CC(CN(C)Cc2nc(-c3ccc(F)cc3)oc2C)CC1=O (configuration not stated) | -2.22% |
| Cc1nc(C)n(CC2CCCN(Cc3nc(C)c(C)o3)C2)n1 (configuration not stated) | -2.68% |
| CC(c1cccc(-c2ncccc2C#N)c1)N(C)C (configuration not stated) | -5.4% |
| O=c1cccnn1CC1CN(Cc2ccsc2)Cc2nccn2C1 (configuration not stated) | 1.31% |
| CCN1CCCN(c2ncccc2C(=O)N2CCCCC2)CC1 | -5.1% |
| CC(C)n1ccnc1C1CCN(C(=O)c2ccccn2)CC1 | -2.85% |
| Cc1ccc(CN(C)CC(=O)NC2(C)CCS(=O)(=O)C2)cc1 (configuration not stated) | 5.05% |
| Cc1nc[nH]c1CN1CCC2(CC1)CC(Nc1ncccn1)CO2 (configuration not stated) | 12.2% |
| CCc1nc(Cn2ccnc2-c2nccn2C)no1 | -42% |
| O=C(Nc1ccnc(OC2CCOC2)c1)c1ccc(F)cc1Cl (configuration not stated) | 3.44% |
| Cc1ccc(CN2CC3(CCNCC3)CCC2=O)c(F)c1F | 4.95% |
| c1ccc(Cc2noc(CN3CCCCC3C3OCCO3)n2)cc1 (configuration not stated) | -2.62% |
| OC(COc1ccccc1)CN1CCC(c2ccn[nH]2)CC1 (configuration not stated) | -3.76% |
| Cc1n[nH]c(C)c1C1CCCN1C(=O)NC(C)(C)C (configuration not stated) | -4.27% |
| CC(C)[C@@H]1CN(C(=O)CN(C)Cc2ccccc2)C[C@H]1C(=O)O | -3.99% |
| CSCc1noc(CN2CCCCC2CCc2ccc(O)cc2)n1 (configuration not stated) | -1.58% |
| CCS(=O)(=O)N1CCc2ccc(NC(=O)Nc3ccc(F)cc3F)cc21 | 51.2% |
| Cc1nc(C)n(C2CCCN(C(=O)c3ccc(F)cc3F)C2)n1 (configuration not stated) | -2.9% |
| CN1CCC(N(C)CCC(=O)N2CCC(CCc3ccccc3)CC2)C1 (configuration not stated) | -5.87% |
| CCc1nc(C)c(C(=O)NCCNc2ncnc3sccc23)s1 | 41.1% |
| NCC1CN(C(=O)Cn2ncc(N3CCCCC3)cc2=O)CCO1 (configuration not stated) | -8.27% |

| Structure (SMILES) | cytotoxicity at 10 µM |
| --- | --- |
| Cc1nc(CN2CCN(CCOc3ccc(C(C)C)c(C)c3)CC2)no1 | -11.2% |
| CC1CN(CC(=O)NCc2ccccn2)CCN1Cc1nccn1C (configuration not stated) | -4.07% |
| CNC(=O)c1ccc(=O)n(Cc2csc(N(C)C(C)=O)n2)c1 | 0.138% |
| Cc1ccc2c(cnn2CCC(=O)NCc2csc(C3CC3)n2)c1 | 4.88% |
| COc1ccccc1CC(C)CC(=O)N(C)Cc1cc(C)on1 (configuration not stated) | 3.8% |
| Cc1cc(CNc2ccc(C(F)(F)F)cc2)no1 | -54% |
| Cc1cc2ccncc2n1CC1(O)CCN(C(=O)c2ccccn2)CC1 | 0.166% |
| COCCN1CCCCC12CC(=O)N(c1cccc(C#N)c1)C2 (configuration not stated) | -102% |
| Cc1ccc(NC2CCN(C(=O)Cc3c(C)nn(C)c3C)CC2)nn1 | -11.9% |
| CN1CCN(Cc2ccccc2CNC(=O)c2ccc(Br)cc2F)CC1 | 4.65% |
| Cc1ccc(CCCC(=O)N2CCN(C3CCCN(C)C3)CC2)s1 (configuration not stated) | 5.82% |
| CC(NC(=O)NCC1(c2ccc(F)cc2)CC1)c1nncn1C (configuration not stated) | -4.75% |
| O=C(NC1CC1)[C@H]1C[C@H]2OCC[C@H]2N(Cc2cccc3ccccc23)C1 | 2.64% |
| CC(c1ncc(C(C)(C)C)o1)N1CCN(Cc2ccco2)CC1 (configuration not stated) | 5.3% |
| Cc1cc(C)c(CNC(=O)Cc2ccc3c(c2)CCCC3)c(=O)[nH]1 | -7.39% |
| CC(C)N1CCCC(CNC(=O)CN(C)S(=O)(=O)c2ccccc2)C1 (configuration not stated) | -3.88% |
| CCCN(C(=O)c1ccc(-n2ccnn2)cc1)c1cccnc1 | 13.8% |
| Cc1nccn1CC1CCCN(C(=O)c2cnn(C)c2)C1 (configuration not stated) | -6.44% |
| Cc1cn2c(n1)CCC(NC(=O)CCn1cncn1)C2 (configuration not stated) | -5.72% |
| COCCn1c(-c2cccc(OC)c2)cnc1NC(=O)NC(C)C | 4.04% |
| Cc1cc(CN(C)CC2CCCCC2)no1 | 13.2% |
| Cc1cc(C)n(CCNC(=O)c2cc(C3CC3)n[nH]2)n1 | 7.39% |
| CCC(=O)N1CCN(c2ncnc3c(C)nn(C)c23)CC1 | -1.43% |

| Structure (SMILES) | cytotoxicity at 10 µM |
| --- | --- |
| Cc1nc2c(c(N3CC=CC3)n1)CCN(c1ncccc1C(N)=O)CC2 | -10.2% |
| Cc1nc(CN2CCCC(CCc3ccc(F)c(F)c3)C2)c[nH]1 (configuration not stated) | -10.4% |
| O=C(NC1CCCCC1)N1CCc2onc(COc3cccnc3)c2C1 | -69.9% |
| CNC(=O)Cc1coc(-c2ccc(F)cc2)n1 | -4.15% |
| O=C(O)c1ccccc1-c1ccc(CN2CC(c3ccncn3)C2)o1 | 4.54% |
| Fc1cccc(-n2ccc(CN3CCCC3Cn3cccn3)n2)c1 (configuration not stated) | -13.1% |
| COc1cc(C2c3c(n[nH]c3C)N=C3COC(=O)C32)cc2c1OCO2 (configuration not stated) | 87.7% |
| CCCNC(=O)N1CCc2ccc(S(=O)(=O)N3CCOCC3)cc2C1 | -2.56% |
| COCC[C@]1(O)CCN(S(=O)(=O)c2ccc(C)cc2OC)C[C@H]1C | 11.4% |
| COc1cc(CNC(=O)C2CC(=O)N(C(C)C)C2)ccn1 (configuration not stated) | -5.36% |
| CN(C)c1cccc(C(=O)NCC(O)c2cccs2)c1 (configuration not stated) | 16.6% |
| Cc1nc(CN(CCc2ccccc2)C2CCN(C)CC2)no1 | -4% |
| CCOC(=O)NCCC(=O)NC(C)(C)c1ccc2c(c1)OCCO2 | -0.418% |
| CC(C)n1cnc2c(N3CCCC3)nc(C3CCNCC3)cc21 | -3.03% |
| CN(Cc1nnc2ccccn12)C(=O)CCC1CCCC1 | -2.94% |
| CCc1nccn1C1CCCN(C(=O)c2ccn(-c3ccccc3)n2)C1 (configuration not stated) | 5.84% |
| O=C(NCC(F)(F)F)C1CSCN1S(=O)(=O)c1ccc(F)cc1 (configuration not stated) | 1.85% |
| COc1ccc(Br)c(C(=O)NC(CC(=O)O)c2cccs2)c1 (configuration not stated) | -3.48% |
| C=C(C)CN(CC)C(=O)Nc1ccccc1CN(C)C(C)=O | -9.6% |
| O=C(c1cccnc1O)N1CCN(CCc2cccs2)CC1 | -8.86% |
